{
  "source": "ChEMBL document CHEMBL1144265",
  "about": "“Syntheses of 2,4,6-trisubstituted triazines as antimalarial agents” (Bioorg Med Chem Lett, 2005)",
  "key": {"[1]": {"assay": "In vitro PKa value was determined", "type": "physicochemical"}, "[2]": {"assay": "Partition coefficient (logP)", "type": "physicochemical", "settings": "octanol/water"}, "[3]": {"system": "Plasmodium falciparum", "assay": "In vitro minimum inhibiting concentration for schizont maturation from ring stage parasite over 40 hrs", "type": "functional", "outline": "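P. falciparum NF-54 kept in RPMI-1640 with 25 mM HEPES and 1% D-glucose. Rieckmann microassay: compound at […] in duplicate wells with parasitized cells, 37 °C in a candle jar for 36–40 h. Giemsa-stained smears were read by microscopy for ring-to-trophozoite/schizont maturation. MIC taken as the concentration that blocks complete maturation to schizonts.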"}},
  "data": [
    {"smiles": "O=[N+]([O-])c1ccc(Nc2nc(N3CCOCC3)nc(N3CCOCC3)n2)cc1", "values": [
      {"measurement": "pKa", "setting": "[1]", "result": 2.98},
      {"measurement": "logP", "setting": "[2]", "result": -0.06},
      {"measurement": "MIC", "setting": "[3]", "result": 10, "unit": "µg/mL"}
    ]},
    {"smiles": "O=[N+]([O-])c1ccc(Nc2nc(Nc3cccc(F)c3)nc(Nc3cccc(F)c3)n2)cc1", "values": [
      {"measurement": "pKa", "setting": "[1]", "result": 3.13},
      {"measurement": "logP", "setting": "[2]", "result": 1.94},
      {"measurement": "MIC", "setting": "[3]", "result": 10, "unit": "µg/mL"}
    ]},
    {"smiles": "O=[N+]([O-])c1ccc(Nc2nc(NCCCn3ccnc3)nc(NCCCn3ccnc3)n2)cc1", "values": [
      {"measurement": "pKa", "setting": "[1]", "result": 1.96},
      {"measurement": "logP", "setting": "[2]", "result": 0.345},
      {"measurement": "MIC", "setting": "[3]", "result": 1, "unit": "µg/mL"}
    ]},
    {"smiles": "O=[N+]([O-])c1ccc(Nc2nc(NC3CCCCC3)nc(NC3CCCCC3)n2)cc1", "values": [
      {"measurement": "pKa", "setting": "[1]", "result": 2.58},
      {"measurement": "logP", "setting": "[2]", "result": 0.356},
      {"measurement": "MIC", "setting": "[3]", "result": 1, "unit": "µg/mL"}
    ]},
    {"smiles": "O=[N+]([O-])c1ccc(Nc2nc(N3CCc4cccnc4C3)nc(N3CCc4cccnc4C3)n2)cc1", "values": [
      {"measurement": "pKa", "setting": "[1]", "result": 2.94},
      {"measurement": "logP", "setting": "[2]", "result": 1.64},
      {"measurement": "MIC", "setting": "[3]", "result": 10, "unit": "µg/mL"}
    ]},
    {"smiles": "CN1CCN(c2nc(Nc3ccc([N+](=O)[O-])cc3)nc(N3CCN(C)CC3)n2)CC1", "values": [
      {"measurement": "pKa", "setting": "[1]", "result": 1.88},
      {"measurement": "logP", "setting": "[2]", "result": 0.228},
      {"measurement": "MIC", "setting": "[3]", "result": 1, "unit": "µg/mL"}
    ]},
    {"smiles": "O=[N+]([O-])c1ccc(Nc2nc(NCCO)nc(NCCO)n2)cc1", "values": [
      {"measurement": "pKa", "setting": "[1]", "result": 2.86},
      {"measurement": "logP", "setting": "[2]", "result": -0.56},
      {"measurement": "MIC", "setting": "[3]", "result": 50, "unit": "µg/mL"}
    ]},
    {"smiles": "O=[N+]([O-])c1ccc(Nc2nc(NC3CCCCCC3)nc(NC3CCCCCC3)n2)cc1", "values": [
      {"measurement": "pKa", "setting": "[1]", "result": 2.64},
      {"measurement": "logP", "setting": "[2]", "result": 0.372},
      {"measurement": "MIC", "setting": "[3]", "result": 2, "unit": "µg/mL"}
    ]},
    {"smiles": "CCN(CC)c1nc(Nc2ccc([N+](=O)[O-])cc2)nc(N(CC)CC)n1", "values": [
      {"measurement": "pKa", "setting": "[1]", "result": 3.05},
      {"measurement": "logP", "setting": "[2]", "result": 2.06},
      {"measurement": "MIC", "setting": "[3]", "result": 10, "unit": "µg/mL"}
    ]},
    {"smiles": "O=[N+]([O-])c1ccc(Nc2nc(N3CCCCC3)nc(N3CCCCC3)n2)cc1", "values": [
      {"measurement": "pKa", "setting": "[1]", "result": 3.95},
      {"measurement": "logP", "setting": "[2]", "result": 2.54},
      {"measurement": "MIC", "setting": "[3]", "result": 50, "unit": "µg/mL"}
    ]},
    {"smiles": "O=[N+]([O-])c1ccc(Nc2nc(N3CCCC3)nc(N3CCCC3)n2)cc1", "values": [
      {"measurement": "pKa", "setting": "[1]", "result": 3.62},
      {"measurement": "logP", "setting": "[2]", "result": 2.46},
      {"measurement": "MIC", "setting": "[3]", "result": 50, "unit": "µg/mL"}
    ]},
    {"smiles": "CCCCNc1nc(NCCCC)nc(Nc2ccc([N+](=O)[O-])cc2)n1", "values": [
      {"measurement": "pKa", "setting": "[1]", "result": 2.32},
      {"measurement": "logP", "setting": "[2]", "result": 0.396},
      {"measurement": "MIC", "setting": "[3]", "result": 2, "unit": "µg/mL"}
    ]},
    {"smiles": "CC(C)(C)Nc1nc(Nc2ccc([N+](=O)[O-])cc2)nc(NC(C)(C)C)n1", "values": [
      {"measurement": "pKa", "setting": "[1]", "result": 3.68},
      {"measurement": "logP", "setting": "[2]", "result": 2.84},
      {"measurement": "MIC", "setting": "[3]", "result": 50, "unit": "µg/mL"}
    ]},
    {"smiles": "O=[N+]([O-])c1ccc(Nc2nc(N3CCN(c4ccccc4)CC3)nc(N3CCN(c4ccccc4)CC3)n2)cc1", "values": [
      {"measurement": "pKa", "setting": "[1]", "result": 2.86},
      {"measurement": "logP", "setting": "[2]", "result": 1.64},
      {"measurement": "MIC", "setting": "[3]", "result": 10, "unit": "µg/mL"}
    ]},
    {"smiles": "O=[N+]([O-])c1ccc(Nc2nc(N3CCN(Cc4ccccc4)CC3)nc(N3CCN(Cc4ccccc4)CC3)n2)cc1", "values": [
      {"measurement": "pKa", "setting": "[1]", "result": 2.12},
      {"measurement": "logP", "setting": "[2]", "result": 0.92},
      {"measurement": "MIC", "setting": "[3]", "result": 2, "unit": "µg/mL"}
    ]},
    {"smiles": "O=[N+]([O-])c1ccc(Nc2nc(NCc3ccccc3)nc(NCc3ccccc3)n2)cc1", "values": [
      {"measurement": "pKa", "setting": "[1]", "result": 2.88},
      {"measurement": "logP", "setting": "[2]", "result": 1.68},
      {"measurement": "MIC", "setting": "[3]", "result": 10, "unit": "µg/mL"}
    ]},
    {"smiles": "CC1(C)N=C(N)N=C(N)N1c1ccc(Cl)cc1", "note": "[CYCLOGUANIL]", "values": [
      {"measurement": "pKa", "setting": "[1]", "result": 3.82},
      {"measurement": "logP", "setting": "[2]", "result": 2.94},
      {"measurement": "MIC", "setting": "[3]", "result": 64, "unit": "µg/mL"}
    ]}
  ]
}
